Data set [1] deals with T1, Carbamoyl-phosphate synthase [ammonia], mitochondrial (Homo sapiens, UniProt P31327).
T1 sequence (P31327 whole entry): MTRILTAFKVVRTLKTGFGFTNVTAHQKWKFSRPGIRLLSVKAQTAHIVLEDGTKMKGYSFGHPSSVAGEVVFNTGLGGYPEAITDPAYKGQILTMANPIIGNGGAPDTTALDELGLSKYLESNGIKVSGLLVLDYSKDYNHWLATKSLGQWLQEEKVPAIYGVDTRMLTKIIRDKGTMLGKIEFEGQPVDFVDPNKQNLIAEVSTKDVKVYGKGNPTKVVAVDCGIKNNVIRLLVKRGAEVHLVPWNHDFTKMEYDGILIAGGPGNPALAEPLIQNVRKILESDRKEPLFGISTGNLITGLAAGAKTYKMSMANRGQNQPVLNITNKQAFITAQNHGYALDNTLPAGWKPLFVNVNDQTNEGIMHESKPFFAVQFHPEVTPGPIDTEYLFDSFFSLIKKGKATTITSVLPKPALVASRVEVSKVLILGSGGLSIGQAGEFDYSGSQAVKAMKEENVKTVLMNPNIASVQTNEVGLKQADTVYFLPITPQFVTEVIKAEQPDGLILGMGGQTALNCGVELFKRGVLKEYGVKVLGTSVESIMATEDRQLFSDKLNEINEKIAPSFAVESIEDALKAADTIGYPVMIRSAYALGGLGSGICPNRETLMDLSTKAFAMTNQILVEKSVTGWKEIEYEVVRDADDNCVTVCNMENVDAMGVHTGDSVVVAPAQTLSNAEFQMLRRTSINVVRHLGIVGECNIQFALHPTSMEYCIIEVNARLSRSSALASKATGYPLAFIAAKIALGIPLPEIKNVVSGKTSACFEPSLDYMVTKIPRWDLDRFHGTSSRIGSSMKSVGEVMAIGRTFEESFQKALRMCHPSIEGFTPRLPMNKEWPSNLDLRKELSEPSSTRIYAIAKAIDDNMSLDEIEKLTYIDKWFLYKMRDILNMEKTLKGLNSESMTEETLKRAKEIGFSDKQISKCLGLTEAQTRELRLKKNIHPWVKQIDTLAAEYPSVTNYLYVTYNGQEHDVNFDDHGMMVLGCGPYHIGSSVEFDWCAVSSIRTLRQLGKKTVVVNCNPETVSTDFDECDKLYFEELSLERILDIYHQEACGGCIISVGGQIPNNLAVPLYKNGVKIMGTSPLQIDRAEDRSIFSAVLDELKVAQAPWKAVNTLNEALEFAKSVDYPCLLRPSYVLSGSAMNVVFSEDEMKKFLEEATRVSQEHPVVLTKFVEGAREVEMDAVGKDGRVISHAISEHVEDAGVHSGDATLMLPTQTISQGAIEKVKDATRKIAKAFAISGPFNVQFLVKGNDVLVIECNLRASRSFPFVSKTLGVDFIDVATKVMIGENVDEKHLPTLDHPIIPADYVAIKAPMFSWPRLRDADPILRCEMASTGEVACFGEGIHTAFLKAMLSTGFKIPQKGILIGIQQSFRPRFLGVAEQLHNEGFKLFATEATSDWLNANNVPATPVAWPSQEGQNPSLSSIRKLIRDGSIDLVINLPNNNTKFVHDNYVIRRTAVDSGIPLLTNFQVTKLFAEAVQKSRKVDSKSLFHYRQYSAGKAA
Description: Allosteric inhibition of His-tagged CPS1 (unknown origin) expressed in baculovirus infected Sf21 insect cells assessed as reduction in ADP level preincubated for 20 mins followed by ATP addition measured after 60 mins by ADP-Glo assay. The essentials: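 CPS1 activity read as ADP formation in the presence of inhibitor. IC50 taken as the average of at least two experimental replicates (N = 2).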

Data set [2] has as its target T1, Carbamoyl-phosphate synthase [ammonia], mitochondrial. Description: Inhibition of CPS1 in human pooled hepatocytes assessed as reduction in urea production measured after 16 hrs in presence of NH4Cl by tecan-plate reader analysis. The data set is classed as cell-based. Summed up:
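Primary human hepatocytes given 10 mM NH4Cl together with compound over a concentration series. Urea secreted into the medium measured after 16 h. IC50 derived from the inhibition of urea production.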

Data set [3] is described as follows: Clearance in human pooled hepatocytes assessed per million cells at 1 uM measured up to 120 mins by LC-MS/MS analysis. The data set is classed as ADME, cell-based, Hepatocyte. To be noted: read-out: CLH.
Data set [4] in a line: Kinetic solubility in Dulbecco's phosphate buffer saline at pH 7.4 by UPLC analysis. The data set is classed as physicochemical. The conditions noted are these: Dulbecco's phosphate buffered saline, read-out: Kinetic_solubility.
Data set [5] concerns the target Multifunctional protein CAD (Homo sapiens, UniProt P27708). Description: Inhibition of CAD (unknown origin) CSP2 activity expressed in Escherichia coli BL21 (DE3) preincubated for 20 mins followed by ATP addition measured after 60 mins by ADP-Glo assay.
Data set [6] is described as follows: Apparent permeability across apical to basolateral membrane in human Caco2 cells at 5 uM incubated for 2 hrs by LC-MS/MS analysis. The conditions noted are these: Caco-2. The data set is classed as ADME, cell-based.

The values below come from ChEMBL document CHEMBL4616711, “Discovery of 2,6-Dimethylpiperazines as Allosteric Inhibitors of CPS1” (ACS Med Chem Lett, 2020).

Structures are written as SMILES. Values after ≈ are worked out from the molar mass of the structure shown. A value given as a limit tells only on which side of the number the result lay.

Sequence of Multifunctional protein CAD (P27708 whole entry): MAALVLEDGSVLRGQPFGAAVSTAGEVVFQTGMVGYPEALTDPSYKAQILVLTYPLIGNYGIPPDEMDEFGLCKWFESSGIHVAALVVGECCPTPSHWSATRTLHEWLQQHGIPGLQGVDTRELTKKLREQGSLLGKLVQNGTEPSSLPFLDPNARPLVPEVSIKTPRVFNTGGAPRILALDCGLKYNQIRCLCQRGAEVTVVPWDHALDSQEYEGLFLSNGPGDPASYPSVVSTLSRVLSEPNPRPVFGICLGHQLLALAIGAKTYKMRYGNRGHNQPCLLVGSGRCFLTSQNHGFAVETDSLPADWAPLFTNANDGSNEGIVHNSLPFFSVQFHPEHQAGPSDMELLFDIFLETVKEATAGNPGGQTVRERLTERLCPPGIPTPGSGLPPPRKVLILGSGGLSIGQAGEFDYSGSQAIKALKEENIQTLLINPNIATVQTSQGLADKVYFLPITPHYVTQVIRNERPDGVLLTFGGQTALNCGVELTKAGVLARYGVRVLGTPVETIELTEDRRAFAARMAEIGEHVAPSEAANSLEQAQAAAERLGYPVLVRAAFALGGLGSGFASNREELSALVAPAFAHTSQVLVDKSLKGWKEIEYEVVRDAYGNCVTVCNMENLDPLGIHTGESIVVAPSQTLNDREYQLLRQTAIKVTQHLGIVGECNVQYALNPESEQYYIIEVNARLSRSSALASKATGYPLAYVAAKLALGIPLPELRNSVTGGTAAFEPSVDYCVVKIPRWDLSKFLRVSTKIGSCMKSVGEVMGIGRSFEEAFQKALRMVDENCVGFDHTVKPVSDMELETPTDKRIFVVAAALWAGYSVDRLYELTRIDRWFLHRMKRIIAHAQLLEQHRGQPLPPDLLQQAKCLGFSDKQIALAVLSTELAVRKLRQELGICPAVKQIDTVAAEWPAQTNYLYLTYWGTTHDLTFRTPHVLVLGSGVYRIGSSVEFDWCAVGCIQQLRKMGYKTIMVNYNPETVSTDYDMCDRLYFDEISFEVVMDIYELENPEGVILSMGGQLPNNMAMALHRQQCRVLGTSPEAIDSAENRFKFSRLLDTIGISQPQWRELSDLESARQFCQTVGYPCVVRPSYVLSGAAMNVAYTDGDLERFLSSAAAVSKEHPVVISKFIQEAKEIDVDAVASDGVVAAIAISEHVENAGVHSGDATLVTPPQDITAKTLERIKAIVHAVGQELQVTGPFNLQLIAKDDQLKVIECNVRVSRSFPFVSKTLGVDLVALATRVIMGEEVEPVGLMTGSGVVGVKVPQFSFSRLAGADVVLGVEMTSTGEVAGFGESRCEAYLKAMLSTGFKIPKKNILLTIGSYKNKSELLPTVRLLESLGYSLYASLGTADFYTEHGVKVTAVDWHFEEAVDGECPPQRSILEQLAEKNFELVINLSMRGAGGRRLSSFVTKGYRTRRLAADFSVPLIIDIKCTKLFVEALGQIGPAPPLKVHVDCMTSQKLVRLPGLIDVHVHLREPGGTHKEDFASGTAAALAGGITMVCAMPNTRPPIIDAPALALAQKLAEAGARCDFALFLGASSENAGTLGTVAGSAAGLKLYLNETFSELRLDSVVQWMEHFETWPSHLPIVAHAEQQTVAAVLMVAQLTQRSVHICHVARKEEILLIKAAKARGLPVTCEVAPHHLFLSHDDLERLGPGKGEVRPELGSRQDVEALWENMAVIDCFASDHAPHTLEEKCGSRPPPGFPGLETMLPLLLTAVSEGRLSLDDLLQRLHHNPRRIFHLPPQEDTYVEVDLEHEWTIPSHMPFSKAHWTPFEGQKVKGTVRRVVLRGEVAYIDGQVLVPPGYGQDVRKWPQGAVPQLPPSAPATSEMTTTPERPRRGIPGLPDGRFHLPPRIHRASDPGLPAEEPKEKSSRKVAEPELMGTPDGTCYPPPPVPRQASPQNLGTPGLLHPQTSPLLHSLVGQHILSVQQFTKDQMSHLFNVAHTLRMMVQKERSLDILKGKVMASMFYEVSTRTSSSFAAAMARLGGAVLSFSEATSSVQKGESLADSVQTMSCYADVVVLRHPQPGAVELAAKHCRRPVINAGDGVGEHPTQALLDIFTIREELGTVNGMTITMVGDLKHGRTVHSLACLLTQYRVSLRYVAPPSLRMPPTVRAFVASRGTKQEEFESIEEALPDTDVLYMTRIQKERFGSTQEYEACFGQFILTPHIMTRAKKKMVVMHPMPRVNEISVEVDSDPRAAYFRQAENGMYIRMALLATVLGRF

Consider `COc1ccc(C(=O)C2CCN(C(=O)c3ccc(OC)cc3F)CC2)c(F)c1`, for which the IC50 in data set [1] amounted to 21500 nM. Take `COc1ccc(C(=O)N2[C@H](C)CN(C(=O)c3cc(NC(C)=O)ccc3F)C[C@H]2C)c(F)c1`: the IC50 in data set [1] is > 66000 nM. For the molecule `COc1ccc(C(=O)N2[C@H](C)CN(C(=O)c3cccc(OC)c3F)C[C@H]2C)c(F)c1`, the IC50 in data set [1] was > 66000 nM. On to `COc1ccc(C(=O)N2[C@H](C)CN(C(=O)c3ccc4cc(C)[nH]c4c3)C[C@H]2C)c(F)c1`, for which the IC50 in data set [2] (read-out: IC50) amounted to 1000 nM. In the case of `COc1ccc(C(=O)N2C[C@@H](C)N(C(=O)c3ccc(OC(C)C)cc3F)[C@H](C)C2)c(F)c1`, the half-maximal inhibitory concentration (IC50) in data set [1] came out at 1400 nM. On to `COc1ccc(C(=O)N2CC3CC2CN3C(=O)c2ccc(OC)cc2F)c(F)c1`, for which, in data set [1], the half-maximal inhibitory concentration (IC50) was > 66000 nM.

In the case of `COc1ccc(C(=O)N2[C@H](C)CN(C(=O)c3ccc4[nH]ccc4c3)C[C@H]2C)c(F)c1`, the IC50 entry in data set [2] was “Not Active”; in data set [1] it was > 66000 nM. As for `COc1ccc(C(=O)N2[C@H](C)CN(C(=O)c3cc(OC)ccc3F)C[C@H]2C)c(F)c1`, the IC50 in data set [1] was > 66000 nM. Take `COc1ccc(C(=O)N2CC(C)N(C(=O)c3ccc(OC)cc3F)CC2C)c(F)c1` (stereo not drawn): the IC50 in data set [1] stood at 11400 nM. In the case of `CCOc1ccc(C(=O)N2[C@H](C)CN(C(=O)c3ccc(OC)cc3F)C[C@H]2C)c(F)c1`, the IC50 in data set [1] was determined as 380 nM. Consider `COc1ccc(C(=O)N2CCCN(C(=O)c3ccc(OC)cc3F)CC2)c(F)c1`, for which the IC50 in data set [1] came to 18900 nM. As for `COc1ccc(C(=O)N2[C@H](C)CN(C(=O)c3ccc4ccn(C)c4c3)C[C@H]2C)c(F)c1`, the concentration for half-maximal inhibition (IC50) entry in data set [2] is on record as “Not Active”. Consider `COc1ccc(C(=O)N2C[C@@H](C)N(C(=O)c3ccc(F)cc3F)[C@H](C)C2)c(F)c1`, for which, in data set [1], the IC50 amounted to 1300 nM.

On to `Cc1csc(NC(=O)C2CCN(C(=O)N(C)Cc3ccccc3)CC2)n1`, for which the hepatocyte CLint at 1 µM in data set [3] is 35 µL/min/1e6 cells. The IC50 in data set [1] is 1500 nM. Regarding `COc1ccc(C(=O)N2[C@H](C)CN(C(=O)c3ccc4cc[nH]c4c3)C[C@H]2C)c(F)c1`, the concentration for half-maximal inhibition (IC50) in data set [2] (read-out: IC50) is 240 nM; in data set [1], 66 nM; in data set [5] it was ≥ 100000 nM. In data set [3], the hepatocyte CLint at 1 µM is 8.7 µL/min/1e6 cells. Moreover, in data set [4], the solubility kinetic came out at 148 µM (≈ 60.6 µg/mL). For the same molecule, the Papp A→B at 2 h, 5 µM in data set [6] turned out to be 12.3 ×10⁻⁶ cm/s.

Consider `CCOc1ccc(C(=O)N2C[C@@H](C)N(C(=O)c3ccc(OC)cc3F)[C@H](C)C2)c(F)c1`, for which the IC50 in data set [1] is 130 nM.
